This is an account of results in ChEMBL document CHEMBL1649255, “Impact of novel human immunodeficiency virus type 1 reverse transcriptase mutations P119S and T165A on 4'-ethynylthymidine analog resistance profile” (Antimicrob Agents Chemother, 2009).

SMILES strings stand for the structures.

Assay [1] has as its system Human immunodeficiency virus 1. In words: Antiviral activity against HIV1 pNL4-3 harboring Reverse transcriptase T165A/M184V mutant gene infected in TZM-bl cells after 72 hrs by luciferase assay. In kind it is functional, organism-based. The following applies: Human immunodeficiency virus 1, pNL4-3, TZM-bl. In short, it runs like this: (§1)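 TZM-bl cells (LTR-driven luciferase reporter) at 5 × 10^4 per well in RPMI 1640 with 10% dialyzed FBS. They were preincubated 16 h at 37°C with a range of 4′-Ed4T, d4T, 3TC or AZT, then infected with NL4-3-derived clones at MOI 0.01. After 72 h, lysates were read for luciferase, with uninfected background subtracted. EC50 is from % of no-drug signal, reported as mean ± SD of three experiments.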

The subject of assay [2] is Human immunodeficiency virus 1. In words: Antiviral activity against HIV1 pNL4-3 harboring Reverse transcriptase P119S/M184V mutant gene infected in TZM-bl cells after 72 hrs by luciferase assay. In kind it is functional, organism-based. The following applies: Human immunodeficiency virus 1, pNL4-3, TZM-bl. In short, it runs like this: as §1
The test system of assay [3] is Human immunodeficiency virus 1. In words: Antiviral activity against HIV1 pNL4-3 harboring Reverse transcriptase M184V mutant gene infected in TZM-bl cells after 72 hrs by luciferase assay. In kind it is functional, organism-based. The note with it: Human immunodeficiency virus 1, pNL4-3, TZM-bl. In short, it runs like this: as §1
The subject of assay [4] is Human immunodeficiency virus 1. The assay can be described thus: Antiviral activity against HIV1 pNL4-3 harboring Reverse transcriptase P119S/T165A mutant gene infected in TZM-bl cells after 72 hrs by luciferase assay. The assay is classed as functional, organism-based. The following applies: Human immunodeficiency virus 1, pNL4-3, TZM-bl. In short, it runs like this: as §1

For assay [5], the system named is Human immunodeficiency virus 1. In words: Antiviral activity against HIV1 pNL4-3 harboring Reverse transcriptase T165A mutant gene infected in TZM-bl cells after 72 hrs by luciferase assay. In kind it is functional, organism-based. The note with it: Human immunodeficiency virus 1, pNL4-3, TZM-bl. In short, it runs like this:
as §1

Assay [6] relates to Human immunodeficiency virus 1. The assay can be described thus: Antiviral activity against HIV1 pNL4-3 harboring chimeric pTKD infected in TZM-bl cells after 72 hrs by luciferase assay. The assay is classed as functional, organism-based. The note with it: Human immunodeficiency virus 1, pNL4-3, TZM-bl. The procedure, abridged: as §1
Assay [7] has as its system Human immunodeficiency virus 1. The assay can be described thus: Antiviral activity against wild-type HIV1 pNL4-3 infected in TZM-bl cells by luciferase assay. In kind it is functional, organism-based. The note with it: Human immunodeficiency virus 1, pNL4-3, TZM-bl. The procedure, abridged: as §1
The subject of assay [8] is Human immunodeficiency virus 1. In words: Antiviral activity against HIV1 pNL4-3 harboring Reverse transcriptase P119S mutant gene infected in TZM-bl cells after 72 hrs by luciferase assay. The assay is classed as functional, organism-based. The following applies: Human immunodeficiency virus 1, pNL4-3, TZM-bl. The procedure, abridged: as §1
Assay [9] relates to Human immunodeficiency virus 1. In words: Antiviral activity against HIV1 pNL4-3 harboring Reverse transcriptase P119S/T165A/M184V mutant gene infected in TZM-bl cells after 72 hrs by luciferase assay. The note with it: Human immunodeficiency virus 1, pNL4-3, TZM-bl. The assay is classed as functional, organism-based. In short, it runs like this:
as §1

Assay [10] has as its system Human immunodeficiency virus type 1 reverse transcriptase (Human immunodeficiency virus 1), Q72547 [P119S,M184V]. In words: Ratio of Ki to Km for HIV1 Reverse transcriptase P119S/M184V mutant. In short, it runs like this:
(§2)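 Steady-state inhibition of dTTP incorporation used 2.5 nM wild-type or mutant RT and 250 nM DNA/RNA 23-mer/36-mer primer/template. Apparent dTTP Km was measured across varied 4′-Ed4TTP or d4TTP to give Ki. Ki/Km(dTTP) served as the inhibition index.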

Assay [11] deals with Human immunodeficiency virus type 1 reverse transcriptase (Human immunodeficiency virus 1, UniProt Q72547, M184V/P119S/T165A). The assay can be described thus: Inhibition of HIV1 Reverse transcriptase P119S/T165A/M184V mutant. The procedure, abridged: as §2
Assay [12] has as its system Human immunodeficiency virus type 1 reverse transcriptase (Human immunodeficiency virus 1), Q72547 [P119S,T165A]. In words: Ratio of Ki to Km for HIV1 Reverse transcriptase P119S/T165A mutant. In short, it runs like this:
as §2

Assay [13] addresses Human immunodeficiency virus type 1 reverse transcriptase (Human immunodeficiency virus 1) (UniProt Q72547). In words: Ratio of Ki to Km for wild-type HIV1 Reverse transcriptase. In short, it runs like this:
as §2

The target in assay [14] is Human immunodeficiency virus type 1 reverse transcriptase (Human immunodeficiency virus 1, UniProt Q72547, P119S). The assay can be described thus: Inhibition of HIV1 Reverse transcriptase P119S mutant. In short, it runs like this: as §2
Assay [15] deals with Human immunodeficiency virus type 1 reverse transcriptase (Human immunodeficiency virus 1, UniProt Q72547). The assay can be described thus: Inhibition of wild-type HIV1 Reverse transcriptase. The procedure, abridged:
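Same steady-state dTTP incorporation reaction: 250 nM DNA 23-mer/RNA 36-mer primer/template, 2.5 nM RT, Tris-HCl pH 8.0/NaCl/MgCl2/DTT/BSA buffer, 37°C. The analog triphosphate inhibitor was added at various concentrations. Apparent dTTP Km was measured at each inhibitor level to derive Ki, and Ki/Km(dTTP) was used as an inhibition-efficiency index.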

Assay [16] concerns Human immunodeficiency virus type 1 reverse transcriptase (Human immunodeficiency virus 1), Q72547 [T165A,M184V]. In words: Ratio of Ki to Km for HIV1 Reverse transcriptase T165A/M184V mutant. The procedure, abridged:
as §2

For assay [17], the target named is Human immunodeficiency virus type 1 reverse transcriptase (Human immunodeficiency virus 1, UniProt Q72547, M184V/P119S). The assay can be described thus: Inhibition of HIV1 Reverse transcriptase P119S/M184V mutant. In short, it runs like this: as §2
In assay [18] the test system is Human immunodeficiency virus type 1 reverse transcriptase (Human immunodeficiency virus 1), Q72547 [T165A]. The assay can be described thus: Ratio of Ki to Km for HIV1 Reverse transcriptase T165A mutant. In short, it runs like this:
as §2

The test system of assay [19] is Human immunodeficiency virus type 1 reverse transcriptase (Human immunodeficiency virus 1), Q72547 [M184V]. In words: Ratio of Ki to Km for HIV1 Reverse transcriptase M184V mutant. The procedure, abridged: as §2
Assay [20] deals with Human immunodeficiency virus type 1 reverse transcriptase (Human immunodeficiency virus 1, UniProt Q72547, P119S/T165A). In words: Inhibition of HIV1 Reverse transcriptase P119S/T165A mutant. In short, it runs like this: as §2
The target of assay [21] is Human immunodeficiency virus type 1 reverse transcriptase (Human immunodeficiency virus 1, UniProt Q72547, T165A). In words: Inhibition of HIV1 Reverse transcriptase T165A mutant. The procedure, abridged:
as §2

In assay [22] the target is Human immunodeficiency virus type 1 reverse transcriptase (Human immunodeficiency virus 1, UniProt Q72547, M184V/T165A). In words: Inhibition of HIV1 Reverse transcriptase T165A/M184V mutant. In short, it runs like this:
as §2

Assay [23] relates to Human immunodeficiency virus type 1 reverse transcriptase (Human immunodeficiency virus 1), Q72547 [P119S,T165A,M184V]. The assay can be described thus: Ratio of Ki to Km for HIV1 Reverse transcriptase P119S/T165A/M184V mutant. In short, it runs like this:
as §2

In assay [24] the test system is Human immunodeficiency virus type 1 reverse transcriptase (Human immunodeficiency virus 1), Q72547 [P119S]. The assay can be described thus: Ratio of Ki to Km for HIV1 Reverse transcriptase P119S mutant. The procedure, abridged:
as §2

The target of assay [25] is Human immunodeficiency virus type 1 reverse transcriptase (Human immunodeficiency virus 1, UniProt Q72547, M184V). In words: Inhibition of HIV1 Reverse transcriptase M184V mutant. In short, it runs like this:
as §2

By EC50 is commonly meant the concentration at which the effect is half-maximal. A lower EC50 goes with an effect from little substance. Consider `C=C[C@@]1(CO)C=C[C@H](n2cc(C)c(=O)[nH]c2=O)O1`, for which the EC50 worked out at 1320 nM in [1]; 1380 nM in assay [2]; 980 nM in assay [3]; 350 nM in assay [4]; 580 nM in [5]; 2100 nM in assay [6]. Also, the EC50 came out at 370 nM in [7], 510 nM in assay [8] and 1960 nM in [9].

The Ki is a dissociation constant, usually derived from enzyme kinetics or from competition with a known ligand. A lower Ki goes with tighter binding. As for `C=C[C@@]1(COP(=O)(O)OP(=O)(O)OP(=O)(O)O)C=C[C@H](n2cc(C)c(=O)[nH]c2=O)O1`, the Ki/Km in assay [10] was found to be 3.6; in assay [12] it was 0.34; in [13], 0.45; in assay [16] it was 6; in assay [18], 0.8; in [19], 1.7. Moreover, the results for the Ki/Km in [23] and in [24] were 4.9 and 0.85, respectively. Also, the Ki in assay [11] stood at 730 nM; in [14], 110 nM; in [15] it was 54 nM; in assay [17], 640 nM; in assay [20] it was 24 nM; in assay [21], 80 nM. Further, the Ki came to 660 nM in assay [22] and 210 nM in assay [25].

Turning to `Nc1ccn([C@@H]2CS[C@H](CO)O2)c(=O)n1` [LAMIVUDINE], the EC50 was > 60000 nM in assay [1]; > 60000 nM in assay [2]; > 60000 nM in assay [3]; 2100 nM in assay [4]; 1080 nM in assay [5]; > 60000 nM in assay [6]. Also, the EC50 in [7] is 650 nM; in [8], 470 nM; in [9], > 60000 nM.

`Cc1cn([C@H]2C=C[C@@H](COP(=O)(O)OP(=O)(O)OP(=O)(O)O)O2)c(=O)[nH]c1=O` [STAVUDINE TRIPHOSPHATE]: the Ki/Km is 2.7 in assay [10]; 5.3 in [12]; 5.3 in assay [13]; 2.7 in assay [16]; 2.1 in assay [18]; 6.6 in [19]. In addition, the Ki/Km in assay [23] came out at 7; in [24], 2.1. Moreover, the Ki in [11] was 1050 nM; in assay [14], 640 nM; in [15], 630 nM; in assay [17], 480 nM; in assay [20], 370 nM; in [21] it was 210 nM. The Ki in assay [22] is 300 nM; in assay [25], 790 nM.

On to `Cc1cn([C@H]2C=C[C@@H](CO)O2)c(=O)[nH]c1=O` [STAVUDINE], for which the EC50 in [1] was 1500 nM; in assay [2], 1550 nM; in assay [3], 1400 nM; in assay [4] it was 2480 nM; in assay [5], 1460 nM; in assay [6], 1000 nM. Also, the EC50 in assay [7] was 1250 nM; in [8], 1440 nM; in [9] it was 1280 nM.

Consider `Cc1cn([C@H]2C[C@H](N=[N+]=[N-])[C@@H](CO)O2)c(=O)[nH]c1=O` [ZIDOVUDINE], for which the EC50 in assay [1] is 24 nM; in [2] it was 11 nM; in assay [3], 11 nM; in assay [4], 26 nM; in [5], 22 nM; in assay [6], 8 nM. Moreover, the EC50 stood at 23 nM in assay [7], 17 nM in [8] and 53 nM in assay [9].
